Reference: ChEMBL document CHEMBL1126276, “Synthesis and antimalarial properties of 1-imino derivatives of 7-chloro-3-substituted-3,4-dihydro-1,9(2H,10H)-acridinediones and related structures” (J Med Chem, 1992)

Columns and labels:
Plasmodium berghei [1] = assay: Antimalarial activity was measured against mice (Mus musculus) infected with Plasmodium berghei by subcutaneous administration of 160 mg/kg dose; format: organism-based; design: dose 160 mg/kg, route subcutaneous; conditions: in vivo, sc
How it was run: (§1)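 […] in mice infected with a normal drug-sensitive P. berghei strain. Compound dissolved or suspended in sesame or peanut oil, given as a single subcutaneous dose 72 h postinfection.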

Plasmodium berghei [2] = assay: Antimalarial activity was measured against mice (Mus musculus) infected with Plasmodium berghei by subcutaneous administration of 640 mg/kg dose; format: organism-based; design: dose 640 mg/kg, route subcutaneous; conditions: in vivo, sc; how it was run: as §1
Plasmodium berghei [3] = assay: Antimalarial activity was measured against mice (Mus musculus) infected with Plasmodium berghei by subcutaneous administration of 40 mg/kg dose; format: organism-based; design: dose 40 mg/kg, route subcutaneous; conditions: in vivo, sc; how it was run: as §1
Plasmodium berghei [4] = assay: (§2) Antimalarial activity in Plasmodium berghei infected mice (Mus musculus) after 40 mg/kg subcutaneous dose; format: functional; how it was run: as §1
Plasmodium berghei [5] = assay: Antimalarial activity was measured against mice (Mus musculus) infected with Plasmodium berghei by subcutaneous administration of 80 mg/kg dose; format: organism-based; design: dose 80 mg/kg, route subcutaneous; conditions: in vivo, sc; how it was run: as §1
Plasmodium berghei [6] = assay: Antimalarial activity Plasmodium berghei infected mice (Mus musculus) after 640 mg/kg subcutaneous dose; format: functional; how it was run: as §1
Plasmodium berghei [7] = assay: Antimalarial activity was measured against mice (Mus musculus) infected with Plasmodium berghei by subcutaneous administration of 20 mg/kg dose; format: organism-based; design: dose 20 mg/kg, route subcutaneous; conditions: in vivo, sc; how it was run: as §1
Plasmodium berghei [8] = assay: (§3) Antimalarial activity in Plasmodium berghei infected mice (Mus musculus) after 80 mg/kg subcutaneous dose; format: functional; how it was run: as §1
Plasmodium berghei [9] = assay: Antimalarial activity in Plasmodium berghei infected mice (Mus musculus) after 320 mg/kg subcutaneous dose; format: functional; how it was run: as §1
Plasmodium berghei [10] = assay: as §2; format: functional; remark: listed apart in the source
How it was run: (§4)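 Normal drug-sensitive P. berghei strain in mice. Compound dissolved or suspended in sesame or peanut oil, given parenterally as a single subcutaneous dose 72 h postinfection.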

Plasmodium berghei [11] = assay: as §3; format: functional; how it was run: as §4; remark: listed apart in the source
Plasmodium berghei [12] = assay: Antimalarial activity in Plasmodium berghei infected mice (Mus musculus) after subcutaneous 160 mg/kg dose; format: functional; how it was run: as §4
Plasmodium berghei [13] = assay: (§5) Antimalarial activity in Plasmodium berghei infected mice (Mus musculus) after 10 mg/kg subcutaneous dose; format: functional; how it was run: as §4
Plasmodium berghei [14] = assay: (§6) Antimalarial activity in Plasmodium berghei infected mice (Mus musculus) after 20 mg/kg subcutaneous dose; format: functional; how it was run: as §4
Plasmodium berghei [15] = assay: Antimalarial activity in Plasmodium berghei infected mice (Mus musculus) after subcutaneous 640 mg/kg dose; format: functional; how it was run: as §4
Plasmodium berghei [16] = assay: Antimalarial activity in Plasmodium berghei infected mice (Mus musculus) after subcutaneous 320 mg/kg dose; format: functional; how it was run: as §4
Plasmodium berghei [17] = assay: Antimalarial activity was measured against mice (Mus musculus) infected with Plasmodium berghei by subcutaneous administration of 320 mg/kg dose; format: organism-based; design: dose 320 mg/kg, route subcutaneous; conditions: in vivo, sc; how it was run: as §1
Plasmodium berghei [18] = assay: as §6; format: functional; how it was run: as §1; remark: listed apart in the source
Plasmodium berghei [19] = assay: Antimalarial activity in Plasmodium berghei infected mice (Mus musculus) after 160 mg/kg subcutaneous dose; format: functional; how it was run: as §1
Plasmodium berghei [20] = assay: Antimalarial activity in Plasmodium berghei infected mice (Mus musculus) after 640 mg/kg subcutaneous dose; format: functional; how it was run: as §1
Plasmodium berghei [21] = assay: (§7) Antimalarial activity in Plasmodium berghei infected mice (Mus musculus) after 5 mg/kg subcutaneous dose; format: functional; how it was run: as §4
Plasmodium berghei [22] = assay: as §7; format: functional; how it was run: as §1; remark: listed apart in the source
Plasmodium berghei [23] = assay: as §5; format: functional; how it was run: as §1; remark: listed apart in the source

SMILES | No. of toxic deaths (Plasmodium berghei [1]) | No. of toxic deaths (Plasmodium berghei [2]) | No. of toxic deaths (Plasmodium berghei [3]) | Delta mean survival time (Plasmodium berghei [4]) | No. of toxic deaths (Plasmodium berghei [5]) | No. of cured mice (Plasmodium berghei [10]) | No. of cured mice (Plasmodium berghei [11]) | No. of cured mice (Plasmodium berghei [12]) | No. of cured mice (Plasmodium berghei [14]) | No. of cured mice (Plasmodium berghei [15]) | No. of cured mice (Plasmodium berghei [16]) | No. of toxic deaths (Plasmodium berghei [17]) | Delta mean survival time (Plasmodium berghei [18]) | also measured
COc1ccccc1C1C/C(=N\CCCN(C)C)c2c(n(O)c3ccc(Cl)cc3c2=O)C1 (configuration not stated) | 5 | 5 | 1 | 0.3 | – | – | – | – | – | – | – | – | – | –
CCCC/N=C1\CC(c2ccc(Cl)c(Cl)c2)Cc2nc3ccc(Cl)cc3c(O)c21 (configuration not stated) | 5 | 1 | 4 | – | 3 | – | – | – | – | – | – | – | – | Delta mean survival time (Plasmodium berghei [6]): 2.5; No. of toxic deaths (Plasmodium berghei [7]): 5; Delta mean survival time (Plasmodium berghei [8]): 1.5; Delta mean survival time (Plasmodium berghei [9]): 1.2
CCN(CC)CCCC/N=C1\CC(c2ccc(Cl)cc2Cl)Cc2nc3ccc(Cl)cc3c(O)c21 (configuration not stated) | – | – | – | – | – | 5 | 5 | 5 | 5 | 5 | 5 | – | – | No. of cured mice (Plasmodium berghei [13]): 2
O=c1c2c(n(O)c3ccc(Cl)cc13)CC(c1cccc(C(F)(F)F)c1)C/C2=N\CCCCCN1CCCC1 (configuration not stated) | 5 | 5 | 4 | 0.6 | – | – | – | – | – | – | – | – | – | –
C=CCNCC/N=C1\CC(c2ccc(C(F)(F)F)cc2)Cc2c1c(=O)c1cc(Cl)ccc1n2O (configuration not stated) | – | 5 | – | 8.4 | 3 | 2 | 1 | 5 | – | – | – | 5 | 7.8 | –
CCN(CC)CCCC(C)/N=C1\CC(c2ccc(C(F)(F)F)cc2)Cc2nc3ccc(Cl)cc3c(O)c21 (configuration not stated) | – | – | – | – | 1 | 5 | 4 | 5 | 3 | 2 | 3 | 2 | 10.8 | Delta mean survival time (Plasmodium berghei [6]): 3.3
Oc1c2c(nc3ccc(Cl)cc13)CC(c1ccc(Cl)cc1Cl)C/C2=N\CCCN1CCCC1 (configuration not stated) | – | – | – | – | – | 5 | 5 | 5 | 4 | 5 | 5 | – | 22.9 | No. of cured mice (Plasmodium berghei [13]): 1
CCN(CC)CCC/N=C1\CC(c2ccc(C(F)(F)F)cc2)Cc2c1c(=O)c1cc(Cl)ccc1n2O (configuration not stated) | 3 | 5 | – | 16.8 | 3 | 3 | 2 | 2 | 2 | – | 2 | 3 | 10.1 | –
O=C1CC(c2ccc(C(F)(F)F)cc2)Cc2c1c(=O)c1cc(Cl)c(F)cc1n2O (configuration not stated) | 5 | 5 | 5 | – | 5 | – | – | – | – | – | – | 5 | 9 | –
CN(C)CCC/N=C1\CC(c2ccc(C(F)(F)F)cc2)Cc2nc3cc(Cl)ccc3c(O)c21 (configuration not stated) | 5 | 5 | 3 | 5.4 | 3 | – | – | – | – | – | – | 5 | 2.1 | Delta mean survival time (Plasmodium berghei [8]): 6.4
CN(C)CCC/N=C1\CC(c2ccc(Cl)cc2Cl)Cc2nc3cc(Cl)ccc3c(O)c21 (configuration not stated) | – | – | – | 6.3 | – | 1 | – | 4 | – | 3 | 5 | – | 2.8 | Delta mean survival time (Plasmodium berghei [19]): 13.8; No. of toxic deaths (Plasmodium berghei [20]): 2; Delta mean survival time (Plasmodium berghei [8]): 12
CN(C)CCC/N=C1\CC(c2ccc(C(F)(F)F)cc2)Cc2nc3ccccc3c(O)c21 (configuration not stated) | 5 | 5 | 5 | – | – | – | – | – | – | – | – | – | 5.3 | No. of toxic deaths (Plasmodium berghei [7]): 1
CN(C)CCC/N=C1\CC2(CCCCC2)Cc2c1c(=O)c1cc(Cl)ccc1n2O | 5 | 5 | 5 | – | – | – | – | – | – | – | – | – | – | –
O=C1CC(c2ccc(Cl)cc2Cl)Cc2nc3c(Cl)cccc3c(O)c21 (configuration not stated) | 2 | 4 | 1 | 1.3 | 1 | – | – | – | – | – | – | 2 | 0.3 | Delta mean survival time (Plasmodium berghei [19]): 1.3; Delta mean survival time (Plasmodium berghei [6]): 2; No. of toxic deaths (Plasmodium berghei [7]): 1; Delta mean survival time (Plasmodium berghei [8]): 5.3; Delta mean survival time (Plasmodium berghei [9]): 4
CCCCNC(CC)C/N=C1\CC(c2ccc(Cl)cc2Cl)Cc2nc3ccc(Cl)cc3c(O)c21 (configuration not stated) | – | – | – | – | – | 5 | 5 | 5 | 5 | 5 | 5 | – | – | No. of cured mice (Plasmodium berghei [13]): 4
CN(C)CCC/N=C1\CC(c2ccc(Cl)cc2Cl)Cc2nc3ccc(Cl)cc3c(O)c21 (configuration not stated) | – | – | – | – | – | 5 | 5 | 5 | 5 | 5 | 5 | – | – | No. of cured mice (Plasmodium berghei [21]): 1; Delta mean survival time (Plasmodium berghei [22]): 7.4; Delta mean survival time (Plasmodium berghei [23]): 13.6; No. of cured mice (Plasmodium berghei [13]): 3
O=c1c2c(n(O)c3ccc(Cl)cc13)CC(c1cccc(C(F)(F)F)c1)C/C2=N\CCCCN1CCCC1 (configuration not stated) | 5 | 5 | 3 | 4.6 | – | – | – | – | – | – | – | 4 | – | Delta mean survival time (Plasmodium berghei [8]): 3.7; Delta mean survival time (Plasmodium berghei [9]): 0.5
CN(C)CCC/N=C1\CC(c2ccc(Cl)cc2Cl)Cc2nc3c(Cl)cccc3c(O)c21 (configuration not stated) | 5 | 5 | 1 | 0.5 | 4 | – | – | – | – | – | – | 5 | 0 | –
CCN(CC)CC/N=C1\CC(c2ccc(Cl)cc2Cl)Cc2nc3ccc(Cl)cc3c(O)c21 (configuration not stated) | – | – | – | – | – | 5 | 5 | 5 | 5 | 5 | 5 | – | – | No. of cured mice (Plasmodium berghei [13]): 5
CCn1c2c(c(=O)c3cc(Cl)ccc31)C(=O)CC(c1ccc(C(F)(F)F)cc1)C2 (configuration not stated) | 2 | 1 | 2 | 0 | – | – | – | – | – | – | – | – | – | Delta mean survival time (Plasmodium berghei [19]): 0; Delta mean survival time (Plasmodium berghei [6]): 0
CCN(CC)CC/N=C1\CC(c2ccc(C(F)(F)F)cc2)Cc2c1c(=O)c1cc(Cl)ccc1n2O (configuration not stated) | 1 | 2 | – | 10.8 | – | 2 | 5 | 4 | 1 | 3 | 4 | 1 | 10.5 | –
CN(C)CCC/N=C1\CC(c2ccccc2Cl)Cc2c1c(=O)c1cc(Cl)ccc1n2O (configuration not stated) | 1 | 5 | 2 | 3 | – | – | – | – | – | – | – | – | – | Delta mean survival time (Plasmodium berghei [19]): 4
OCCN(CCO)CCC/N=C1\CC(c2ccc(Cl)cc2Cl)Cc2nc3ccc(Cl)cc3c(O)c21 (configuration not stated) | – | – | – | 10.9 | – | 4 | 5 | 5 | 4 | 5 | 5 | – | 10.9 | No. of cured mice (Plasmodium berghei [13]): 1
